Measurements: ChEMBL document CHEMBL4033697, “Synthesis of methanesulphonamido-benzimidazole derivatives as gastro-sparing antiinflammatory agents with antioxidant effect” (Bioorg Med Chem Lett, 2017)
Values belong to the compound of their own block, whether it stands above or below them.

How the values were obtained:
[1] = Antioxidant activity of the compound in phosphate buffer at pH 6.6 assessed as potassium ferric cyanide ion reducing activity at 50 umol/ml after 20 mins by spectrophotometric method relative to control; format: functional; parameters: scale not given: the % may be the effect or the level left
Outline: (§1)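 Methanolic sample (1.0–50.0 […], units as printed) mixed with 0.2 M phosphate buffer pH 6.6 and 1% K3Fe(CN)6, 50 °C for 20 min; cooled, 10% TCA added, aliquot diluted with water plus 0.1% FeCl3, 10 min stand. A700 read against a methanol control; triplicate. Reducing power (%) = [(Atest − Acontrol)/Atest] × 100; EC50 derived; ascorbic acid standard.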

Rattus norvegicus [2] = experiment: Anti-inflammatory activity in rat assessed as reduction in carrageenan-induced paw edema at 40 mg/kg, po measured after 5 hrs by plethysmographic method relative to control; format: functional; parameters: scale not given: the % may be the effect or the level left
Outline: (§2)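 Rats; carrageenan in 0.9% saline injected into paw; compound suspended in 0.5% w/v CMC given orally 30 min after carrageenan, three graded doses per compound. Paw volume by plethysmograph before and at intervals after treatment; values at 5 h. % reduction in edema = (1 − Vt/Vc) × 100 versus carrageenan control; ED50 from the three graded doses; one-way ANOVA.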

[3] = Antioxidant activity of the compound in phosphate buffer at pH 6.6 assessed as potassium ferric cyanide ion reducing activity after 20 mins by spectrophotometric method; format: functional; outline: as §1
Rattus norvegicus [4] = experiment: Toxicity in rat model of carrageenan-induced paw edema assessed as behavioral changes at 2.5 to 40 mg/kg, po measured during compound dosing; format: organism-based; conditions: in vivo
Rattus norvegicus [5] = experiment: Ulcerogenicity in rat model of carrageenan-induced paw edema assessed as diameter of lesion in gastric wall at 2.5 mg/kg, po measured after 5 hrs; format: toxicity, organism-based; conditions: in vivo
Outline: (§3)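 After oral dosing in 0.5% CMC in the carrageenan paw model, rats were killed by cervical dislocation. Stomachs were inflated with 2% formalin, immersed 10 min to fix, and opened along the greater curvature. Longest lesion diameters were summed as a total lesion score (mm) per animal and averaged per group. Rofecoxib served as negative control and indomethacin as positive control.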

[6] = Antioxidant activity of the compound in phosphate buffer at pH 6.6 assessed as potassium ferric cyanide ion reducing activity at 10 umol/ml after 20 mins by spectrophotometric method relative to control; format: functional; parameters: scale not given: the % may be the effect or the level left; outline: as §1
[7] = Antioxidant activity of the compound in phosphate buffer at pH 6.6 assessed as potassium ferric cyanide ion reducing activity at 25 umol/ml after 20 mins by spectrophotometric method relative to control; format: functional; parameters: scale not given: the % may be the effect or the level left; outline: as §1
[8] = Antioxidant activity of the compound in phosphate buffer at pH 6.6 assessed as potassium ferric cyanide ion reducing activity at 1 umol/ml after 20 mins by spectrophotometric method relative to control; format: functional; parameters: scale not given: the % may be the effect or the level left; outline: as §1
Rattus norvegicus [9] = experiment: Anti-inflammatory activity in po dosed rat assessed as reduction in carrageenan-induced paw edema measured after 5 hrs by plethysmographic method; format: functional; outline: as §2
Rattus norvegicus [10] = experiment: Anti-inflammatory activity in rat assessed as reduction in carrageenan-induced paw edema at 10 mg/kg, po measured after 5 hrs by plethysmographic method relative to control; format: functional; parameters: scale not given: the % may be the effect or the level left; outline: as §2
[11] = Antioxidant activity of the compound in phosphate buffer at pH 6.6 assessed as potassium ferric cyanide ion reducing activity at 2.5 umol/ml after 20 mins by spectrophotometric method relative to control; format: functional; parameters: scale not given: the % may be the effect or the level left; outline: as §1
Rattus norvegicus [12] = experiment: Ulcerogenicity in rat model of carrageenan-induced paw edema assessed as diameter of lesion in gastric wall at 40 mg/kg, po measured after 5 hrs; format: toxicity, organism-based; conditions: in vivo; outline: as §3
Rattus norvegicus [13] = experiment: Ulcerogenicity in rat model of carrageenan-induced paw edema assessed as diameter of lesion in gastric wall at 10 mg/kg, po measured after 5 hrs; format: toxicity, organism-based; conditions: in vivo; outline: as §3
[14] = Antioxidant activity of the compound in phosphate buffer at pH 6.6 assessed as potassium ferric cyanide ion reducing activity at 5 umol/ml after 20 mins by spectrophotometric method relative to control; format: functional; parameters: scale not given: the % may be the effect or the level left; outline: as §1
Rattus norvegicus [15] = experiment: Anti-inflammatory activity in rat assessed as reduction in carrageenan-induced paw edema at 2.5 mg/kg, po measured after 5 hrs by plethysmographic method relative to control; format: functional; parameters: scale not given: the % may be the effect or the level left; outline: as §2
Rattus norvegicus [16] = experiment: Anti-inflammatory activity in rat assessed as reduction in carrageenan-induced paw edema at 25 mg/kg, po measured after 5 hrs by plethysmographic method relative to control; format: functional; parameters: scale not given: the % may be the effect or the level left; outline: as §2
Rattus norvegicus [17] = experiment: Ulcerogenicity in rat model of carrageenan-induced paw edema assessed as diameter of lesion in gastric wall at 25 mg/kg, po measured after 5 hrs; format: toxicity, organism-based; conditions: in vivo; outline: as §3
Rattus norvegicus [18] = experiment: Anti-inflammatory activity in rat assessed as reduction in carrageenan-induced paw edema at 5 mg/kg, po measured after 5 hrs by plethysmographic method relative to control; format: functional; parameters: scale not given: the % may be the effect or the level left; outline: as §2
Rattus norvegicus [19] = experiment: Toxicity in rat model of carrageenan-induced paw edema assessed as behavioral changes at 5 to 75 mg/kg, po measured during compound dosing; format: organism-based; conditions: in vivo
Rattus norvegicus [20] = experiment: Anti-inflammatory activity in rat assessed as reduction in carrageenan-induced paw edema at 75 mg/kg, po measured after 5 hrs by plethysmographic method relative to control; format: functional; parameters: scale not given: the % may be the effect or the level left; outline: as §2
Rattus norvegicus [21] = experiment: Ulcerogenicity in rat model of carrageenan-induced paw edema assessed as diameter of lesion in gastric wall at 75 mg/kg, po measured after 5 hrs; format: toxicity, organism-based; conditions: in vivo; outline: as §3
Rattus norvegicus [22] = experiment: Ulcerogenicity in rat model of carrageenan-induced paw edema assessed as diameter of lesion in gastric wall at 5 mg/kg, po measured after 5 hrs; format: toxicity, organism-based; conditions: in vivo; outline: as §3
Rattus norvegicus [23] = experiment: Anti-inflammatory activity in rat assessed as reduction in carrageenan-induced paw edema at 30 mg/kg, po measured after 5 hrs by plethysmographic method relative to control; format: functional; parameters: scale not given: the % may be the effect or the level left; outline: as §2
Rattus norvegicus [24] = experiment: Ulcerogenicity in rat model of carrageenan-induced paw edema assessed as diameter of lesion in gastric wall at 30 mg/kg, po measured after 5 hrs; format: toxicity, organism-based; conditions: in vivo; outline: as §3

Compound: CCCc1nc2cc([N+](=O)[O-])ccc2[nH]1
Activity (Rattus norvegicus [16]): 6.82%
Activity (Rattus norvegicus [17]): 0.22 mm
Activity (Rattus norvegicus [18]): 2.27%
Activity (Rattus norvegicus [19]): Non-Toxic
Activity (Rattus norvegicus [20]): 6.82%
Activity (Rattus norvegicus [21]): 0.32 mm
Activity (Rattus norvegicus [22]): 0 mm

Compound: COc1ccc2c(c1)c(CC(=O)O)c(C)n2C(=O)c1ccc(Cl)cc1 [INDOMETHACIN]
ED50 (Rattus norvegicus [9]): 2.2 mg/kg
Activity (Rattus norvegicus [10]): 75%
Activity (Rattus norvegicus [13]): 19.4 mm

Compound: CCCc1nc2ccccc2[nH]1
Activity (Rattus norvegicus [16]): 53.18%
Activity (Rattus norvegicus [17]): 0.2 mm
Activity (Rattus norvegicus [18]): 0.45%
ED50 (Rattus norvegicus [9]): 5.53 mg/kg
Activity (Rattus norvegicus [19]): Non-Toxic
Activity (Rattus norvegicus [20]): 77.27%
Activity (Rattus norvegicus [21]): 0.42 mm
Activity (Rattus norvegicus [22]): 0.1 mm

Compound: CCCCn1c(CCC)nc2cc(NS(C)(=O)=O)ccc21
Activity [1]: 73.5%
Activity (Rattus norvegicus [2]): 92.73%
EC50 [3]: 4 mM
Activity (Rattus norvegicus [4]): Non-Toxic
Activity (Rattus norvegicus [5]): 0.27 mm
Activity [6]: 61.8%
Activity [7]: 70.3%
Activity [8]: 12.2%
ED50 (Rattus norvegicus [9]): 2.58 mg/kg
Activity (Rattus norvegicus [10]): 86.36%
Activity [11]: 31.3%
Activity (Rattus norvegicus [12]): 1.1 mm
Activity (Rattus norvegicus [13]): 0.51 mm
Activity [14]: 59.8%
Activity (Rattus norvegicus [15]): 43.64%

Compound: CCCCn1c(CCC)nc2cc(N)ccc21
Activity [1]: 62.5%
Activity (Rattus norvegicus [16]): 56.82%
EC50 [3]: 18.2 mM
Activity (Rattus norvegicus [17]): 0.54 mm
Activity (Rattus norvegicus [18]): 59.09%
Activity [6]: 44.8%
Activity [7]: 55.6%
Activity [8]: 6.3%
ED50 (Rattus norvegicus [9]): 5.52 mg/kg
Activity [11]: 15.4%
Activity [14]: 29.9%
Activity (Rattus norvegicus [19]): Non-Toxic
Activity (Rattus norvegicus [20]): 59.09%
Activity (Rattus norvegicus [21]): 1.13 mm
Activity (Rattus norvegicus [22]): 0.28 mm

Compound: O=C1O[C@H]([C@@H](O)CO)C(O)=C1O [ASCORBIC ACID]
Activity [1]: 69.4%
EC50 [3]: 7.4 mM
Activity [6]: 60.8%
Activity [7]: 65.2%
Activity [8]: 6.8%
Activity [11]: 15.5%
Activity [14]: 39.8%

Compound: CS(=O)(=O)c1ccc(C2=C(c3ccccc3)C(=O)OC2)cc1 [ROFECOXIB]
Activity (Rattus norvegicus [23]): 78.95%
Activity (Rattus norvegicus [24]): 2.92 mm

Second part, led by results:

EC50 [3]: 3.7 mM
Compound: CCCCCn1c(CCC)nc2cc(NS(C)(=O)=O)ccc21
Activity [1]: 79.1%
Activity (Rattus norvegicus [2]): 95.64%
Activity (Rattus norvegicus [4]): Non-Toxic
Activity (Rattus norvegicus [5]): 0.25 mm
Activity [6]: 66.5%
Activity [7]: 72.8%
Activity [8]: 15.4%
ED50 (Rattus norvegicus [9]): 2.55 mg/kg
Activity (Rattus norvegicus [10]): 86.36%
Activity [11]: 32.7%
Activity (Rattus norvegicus [12]): 1.01 mm
Activity (Rattus norvegicus [13]): 0.5 mm
Activity [14]: 58%
Activity (Rattus norvegicus [15]): 48.18%

EC50 [3]: > 50 mM
Compound: CCCCCCn1c(CCC)nc2cc([N+](=O)[O-])ccc21
Activity [1]: 45.9%
Activity (Rattus norvegicus [16]): 61.26%
Activity (Rattus norvegicus [17]): 0.54 mm
Activity (Rattus norvegicus [18]): 51.87%
Activity [6]: 17.9%
Activity [7]: 30.1%
Activity [8]: 0.9%
ED50 (Rattus norvegicus [9]): 3.97 mg/kg
Activity [11]: 2.8%
Activity [14]: 6.8%
Activity (Rattus norvegicus [19]): Non-Toxic
Activity (Rattus norvegicus [20]): 78.25%
Activity (Rattus norvegicus [21]): 1.26 mm
Activity (Rattus norvegicus [22]): 0.22 mm

EC50 [3]: > 50 mM
Compound: CCCCCn1c(CCC)nc2cc([N+](=O)[O-])ccc21
Activity [1]: 39.8%
Activity (Rattus norvegicus [16]): 68.18%
Activity (Rattus norvegicus [17]): 0.69 mm
Activity (Rattus norvegicus [18]): 63.64%
Activity [6]: 10.7%
Activity [7]: 20.8%
Activity [8]: 0.4%
ED50 (Rattus norvegicus [9]): 4.8 mg/kg
Activity [11]: 2.1%
Activity [14]: 5.8%
Activity (Rattus norvegicus [19]): Non-Toxic
Activity (Rattus norvegicus [20]): 68.18%
Activity (Rattus norvegicus [21]): 1.03 mm
Activity (Rattus norvegicus [22]): 0.33 mm

EC50 [3]: > 50 mM
Compound: CCCCn1c(CCC)nc2cc([N+](=O)[O-])ccc21
Activity [1]: 45.4%
Activity (Rattus norvegicus [16]): 47.73%
Activity (Rattus norvegicus [17]): 0.7 mm
Activity (Rattus norvegicus [18]): 29.55%
Activity [6]: 16.8%
Activity [7]: 29.2%
Activity [8]: 0.6%
ED50 (Rattus norvegicus [9]): 4.79 mg/kg
Activity [11]: 2.5%
Activity [14]: 6.8%
Activity (Rattus norvegicus [19]): Non-Toxic
Activity (Rattus norvegicus [20]): 52.27%
Activity (Rattus norvegicus [21]): 1.04 mm
Activity (Rattus norvegicus [22]): 0.35 mm

EC50 [3]: 5.1 mM
Compound: CCCCCCn1c(CCC)nc2cc(NS(C)(=O)=O)ccc21
Activity [1]: 75.4%
Activity (Rattus norvegicus [2]): 97.62%
Activity (Rattus norvegicus [4]): Non-Toxic
Activity (Rattus norvegicus [5]): 0.2 mm
Activity [6]: 66.5%
Activity [7]: 69.6%
Activity [8]: 10.6%
ED50 (Rattus norvegicus [9]): 2.45 mg/kg
Activity (Rattus norvegicus [10]): 86.36%
Activity [11]: 29.2%
Activity (Rattus norvegicus [12]): 1.02 mm
Activity (Rattus norvegicus [13]): 0.69 mm
Activity [14]: 49.7%
Activity (Rattus norvegicus [15]): 50.18%

EC50 [3]: 10.2 mM
Compound: CCCCCn1c(CCC)nc2cc(N)ccc21
Activity [1]: 67.3%
Activity (Rattus norvegicus [16]): 54.36%
Activity (Rattus norvegicus [17]): 0.52 mm
Activity (Rattus norvegicus [18]): 45.91%
Activity [6]: 49%
Activity [7]: 60.1%
Activity [8]: 8.7%
ED50 (Rattus norvegicus [9]): 5.47 mg/kg
Activity [11]: 18.7%
Activity [14]: 30.2%
Activity (Rattus norvegicus [19]): Non-Toxic
Activity (Rattus norvegicus [20]): 66.36%
Activity (Rattus norvegicus [21]): 1.06 mm
Activity (Rattus norvegicus [22]): 0.27 mm

EC50 [3]: 10.3 mM
Compound: CCCCCCn1c(CCC)nc2cc(N)ccc21
Activity [1]: 65.9%
Activity (Rattus norvegicus [16]): 49.8%
Activity (Rattus norvegicus [17]): 0.52 mm
Activity (Rattus norvegicus [18]): 33.13%
Activity [6]: 48%
Activity [7]: 57.1%
Activity [8]: 6%
ED50 (Rattus norvegicus [9]): 5.16 mg/kg
Activity [11]: 12.9%
Activity [14]: 34.5%
Activity (Rattus norvegicus [19]): Non-Toxic
Activity (Rattus norvegicus [20]): 69.13%
Activity (Rattus norvegicus [21]): 1.06 mm
Activity (Rattus norvegicus [22]): 0.27 mm
